The target in data set [1] is Alpha-synuclein (Homo sapiens) (UniProt P37840). Kind of data set: Inhibition of recombinant alpha-synuclein (unknown origin) aggregation expressed in Escherichia coli BL21 (DE3) cells at 1:1 compound-protein molar ratio measured for every 30 mins in presence of ThT by spectrofluorometry. In short, it runs like this:
(§1)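 Recombinant α-syn from E. coli BL21(DE3), extracted by osmotic shock, purified on DEAE-Sepharose with 50–500 mM NaCl gradient. Run at 37 °C; Ex 440/Em 485 nm read every 30 min after 30 s orbital shaking, until plateau. Four wells each. Each well fitted to a sigmoid giving t1/2, kapp = 1/τ, and tlag from lag/elongation intercept, then averaged; Student's t-test.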

Data set [2] has the same target. Kind of data set: Inhibition of recombinant alpha-synuclein (unknown origin) aggregation expressed in Escherichia coli BL21 (DE3) cells assessed as lag time at 1:1 compound-protein molar ratio measured for every 30 mins in presence of ThT by spectrofluorometry (reference value: 15.1 +/- 0.9 hrs). In short, it runs like this:
as §1

For data set [3] the target is unchanged. Kind of data set: Inhibition of recombinant alpha-synuclein (unknown origin) aggregation expressed in Escherichia coli BL21 (DE3) cells assessed as final plateau fluorescence at 1:1 compound-protein molar ratio measured for every 30 mins in presence of ThT by spectrofluorometry relative to control. In a few lines:
as §1

The target is the same in data set [4]. Put plainly: Inhibition of recombinant alpha-synuclein (unknown origin) aggregation expressed in Escherichia coli BL21 (DE3) cells assessed as apparent elongation rate constant at 1:1 compound-protein molar ratio measured for every 30 mins in presence of ThT by spectrofluorometry (reference value: 108.7 +/- 1.8 10^-3/hr). In short, it runs like this: as §1

The target is the same in data set [5]. Put plainly: Inhibition of recombinant alpha-synuclein (unknown origin) aggregation expressed in Escherichia coli BL21 (DE3) cells assessed as elongation phase time at 1:1 compound-protein molar ratio measured for every 30 mins in presence of ThT by spectrofluorometry (reference value: 31.2 +/- 0.6 hrs). To be noted: dose 70.0 µM. In a few lines:
as §1

Data set [6] is described as follows: Solubility of the compound in sodium phosphate buffer at pH 7.4. It counts as physicochemical.
Data set [7] can be described thus: Aggregation property of the compound assessed as change in ThT fluorescence in presence of Thioflavin T. In kind it is physicochemical. To be noted: 336 h; time 2 weeks. In short, it runs like this: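 Compound alone incubated with ThT without α-syn for over 2 weeks; ThT fluorescence monitored to exclude self-aggregation interference.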
In data set [8] the test system is MEF. Put plainly: Cytotoxicity against mouse MEF cells at 10 uM incubated for 24 hrs by MTT assay. In kind it is cell-based. In a few lines:
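MEF cells grown in DMEM with 10% FBS and 1% penicillin-streptomycin to about 80% confluency. Cells trypsinized, plated, and left 24 h at 37 °C in humidified CO2. Compound added at 10 µM in triplicate with DMSO vehicle control, 24 h. MTT 0.5 mg/mL for 4 h in dark, formazan dissolved in DMSO, absorbance read at 570 nm. Mean ± SEM of three independent replicates.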

The target of data set [9] is Alpha-synuclein (Homo sapiens) (UniProt P37840). Kind of data set: Inhibition of recombinant alpha-synuclein (unknown origin) aggregation expressed in Escherichia coli BL21 (DE3) cells assessed as reduction in fluorescent labeled aggregates at 20 uM incubated for >=66 hrs by ThT dye based inverted fluorescence microscopic analysis. To be noted: time hrs >=66. In short, it runs like this:
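After the ThT kinetic run (about 66 h), 10 µL of control or compound-incubated α-syn mixed with 20 µM ThT was placed on a glass slide under a coverslip. Imaged on an inverted fluorescence microscope, FITC filter, 100× oil objective, with constant laser power and intensity.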

For data set [10], the system named is MEF. Kind of data set: Cytotoxicity against mouse MEF cells at 10 uM incubated for 24 hrs in presence of aggregated alpha-synuclein by MTT assay. In kind it is cell-based. In short, it runs like this:
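MEF cells cultured and plated as for the compound-only cytotoxicity assay. Cells treated in triplicate for 24 h with monomeric α-syn, aggregated α-syn, or α-syn aggregated in presence of compound at 1:1. Viability read by MTT (0.5 mg/mL, 4 h, 570 nm). Mean ± SEM, three replicates; Student's t-test, p<0.05.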

The target in data set [11] is Alpha-synuclein (Homo sapiens) (UniProt P37840). Put plainly: Disruption of recombinant preformed alpha-synuclein (unknown origin) aggregation expressed in Escherichia coli BL21 (DE3) at 20 uM incubated for 5 days by ThT dye based inverted fluorescence microscopic analysis. To be noted: time 5.0 day. In short, it runs like this: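 Preformed α-syn aggregates incubated with compound at 1:1 molar ratio at 37 °C for 5 days, without ThT, in a sealed plate, one well each. Samples then stained with ThT and imaged on an inverted fluorescence microscope through a FITC filter with constant imaging parameters.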

Calls of active or inactive are those of the source. No cut-off for these calls is given here.

Consider `O=C(CSc1nnc(-c2ccccc2)c(-c2ccccc2)n1)N1CCN(S(=O)(=O)c2ccccc2[N+](=O)[O-])CC1`, for which the inhibition result in [1] is “Active”. In data set [2], the Tlag amounted to 15.3 h. In addition, the inhibition in data set [3] was < 40%. Besides, in data set [4], the Kapp was 123 10^-3/hr. In addition, the T1/2 in data set [5] came to 29.1 h. Further, in data set [6], the solubility entry is on record as “Insoluble”. Also, the Activity entry in data set [7] was “Not Active”.

As for `O=C(CSc1nnc(-c2ccccc2)c(-c2ccccc2)n1)N1CCN(c2ccnc3cc(Cl)ccc23)CC1`, the Activity entry was “Non-Toxic” with MEF [8], “Toxic” with MEF [10] and “Not Active” in [7]. Also, the inhibition result in data set [9], in [1] and in [11] was “Active” each time. The Tlag in data set [2] stood at 15.9 h. Besides, the inhibition in data set [3] is > 50%. Further, the Kapp in [4] is 128 10^-3/hr. For the same molecule, the T1/2 in data set [5] was 28.2 h. In addition, the solubility result in data set [6] was “Insoluble”.

Turning to `Cc1ccc(S(=O)(=O)N2CCN(C(=O)CSc3nnc(-c4ccccc4)c(-c4ccccc4)n3)CC2)cc1`, the inhibition result in data set [1] is “Active”. Also, the Tlag in data set [2] came to 14.1 h. Besides, the inhibition in [3] is < 40%. Also, the Kapp in [4] is 118 10^-3/hr. The T1/2 in [5] worked out at 29.4 h. Further, the solubility entry in [6] is “Insoluble”. For the same molecule, the Activity result in [7] is listed as “Not Active”.

In the case of `O=C(CSc1nnc(-c2ccccc2)c(-c2ccccc2)n1)N1CCN(S(=O)(=O)c2ccc(Cl)cc2Cl)CC1`, the inhibition result in data set [1] is “Active”. Further, the Tlag in [2] worked out at 13.9 h. The Kapp in [4] is 122 10^-3/hr. For the same molecule, in data set [5], the T1/2 amounted to 30.4 h. Moreover, the solubility entry in [6] is on record as “Insoluble”. Besides, the Activity entry in data set [7] was “Not Active”.

As for `O=C(CSc1nnc(-c2ccccc2)c(-c2ccccc2)n1)N1CCN(S(=O)(=O)c2ccc(Br)cc2)CC1`, the Activity result was “Non-Toxic” in the data set with MEF [8], “Non-Toxic” in the data set on MEF [10] and “Not Active” in [7]. Besides, the inhibition entry in [9] and in [1] was “Active” throughout. In addition, the Tlag in data set [2] was determined as 14.4 h. Also, the inhibition in data set [3] is < 40%. The inhibition entry in data set [11] is “inactive”. For the same molecule, in [4], the Kapp is 120 10^-3/hr. In [5], the T1/2 is 27 h. The solubility result in [6] was “Insoluble”.

`O=C(CSc1nnc(-c2ccccc2)c(-c2ccccc2)n1)N1CCN(S(=O)(=O)c2ccc3ccccc3c2)CC1`: in data set [1], the inhibition entry was “Active”. For the same molecule, the Tlag in data set [2] is 16.1 h. Also, in data set [4], the Kapp is 116 10^-3/hr. In addition, in data set [5], the T1/2 worked out at 30 h. In addition, the solubility entry in data set [6] was “Insoluble”. In data set [7], the Activity entry is on record as “Not Active”.

Turning to `CC(=O)Nc1ccc(S(=O)(=O)N2CCN(C(=O)CSc3nnc(-c4ccccc4)c(-c4ccccc4)n3)CC2)cc1F`, the figures for the Activity result (with MEF [8]; in the data set with MEF [10]; in data set [7]) were “Non-Toxic”, “Toxic” and “Not Active”, respectively. Also, the inhibition entry in data set [9], in data set [1] and in data set [11] was “Active” in each case. The Tlag in [2] stood at 14.9 h. The inhibition in data set [3] was > 50%. Also, in data set [4], the Kapp was 121 10^-3/hr. The T1/2 in data set [5] was 28.1 h. Also, in data set [6], the solubility entry is reported as “Insoluble”.

As for `CC(=O)Nc1ccc(S(=O)(=O)N2CCN(C(=O)CSc3nnc(-c4ccccc4)c(-c4ccccc4)n3)CC2)cc1`, the Activity result with MEF [8] was “Non-Toxic”; in the data set on MEF [10], “Non-Toxic”; in data set [7] it was “Not Active”. The inhibition entry in [9], in data set [1] and in data set [11] was “Active” each time. Moreover, the Tlag in [2] was found to be 14.6 h. Moreover, the inhibition in [3] was > 50%. For the same molecule, the Kapp in [4] is 86.6 10^-3/hr. Besides, the T1/2 in data set [5] was 27.5 h. Also, in data set [6], the solubility result is recorded as “Insoluble”.

The values are drawn from ChEMBL document CHEMBL4706591, “Diphenyl triazine hybrids inhibit α-synuclein fibrillogenesis: Design, synthesis and in vitro efficacy studies” (Eur J Med Chem, 2020).
